This note sets out measurements from ChEMBL document CHEMBL4834396, “Molecular Recognition and Imaging of Human Telomeric G-Quadruplex DNA in Live Cells: A Systematic Advancement of Thiazole Orange Scaffold To Enhance Binding Specificity and Inhibition of Gene Expression” (J Med Chem, 2021).

Structures are written as SMILES. The source made the active and inactive calls. The rule behind the calls is not given here.

The test system of assay [1] is Quadruplex DNA [UNDEFINED MUTATION]. In words: Binding affinity to telomeric Htg24 G-quadruplex DNA G11A mutant (unknown origin) assessed as fluorescence signal at 5 uM under pH condition 7.4 by fluorescence titration analysis. The assay is classed as nucleic-acid assay. The conditions noted are these: Homo sapiens.
For assay [2] the test system is unchanged. In words: Binding affinity to telomeric Htg24 G-quadruplex DNA G23T mutant (unknown origin) assessed as fluorescence signal at 5 uM under pH condition 7.4 by fluorescence titration analysis. Conditions: Homo sapiens. It counts as nucleic-acid assay. Summed up:
(§1)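 Ligand held at 5 μM and mixed with each Htg24 point mutant in Tris-HCl buffer containing 60 mM KCl, pH 7.4. Fluorescence was read, and the signal change was computed as (F mutant − F wild type)/F wild type.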

Assay [3] has the same test system. In words: Binding affinity to telomeric Htg24 G-quadruplex DNA G16C mutant (unknown origin) assessed as negative fluorescence signal at 5 uM under pH condition 7.4 by fluorescence titration analysis. The assay is classed as nucleic-acid assay. The conditions noted are these: Homo sapiens. Summed up:
(§2)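 Ligand 5 μM mixed with wild-type or point-mutant Htg24 in Tris-HCl buffer with 60 mM KCl; signal change calculated as (F mutant − F wild type)/F wild type.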

Assay [4] has as its system DNA. In words: Binding affinity to ds26 DNA (unknown origin) assessed as equilibrium binding constant at 5 uM at 25 degreeC by […]. The assay is classed as nucleic-acid assay. An outline of the steps:
(§3)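 Fluorescence titration: ligand 5 μM in 10 mM Tris-HCl pH 7.4 with 60 mM KCl, nucleic acid added until saturation, 25 °C. Keq from nonlinear fit of F/F0 to an independent-site model.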

The subject of assay [5] is Quadruplex DNA [UNDEFINED MUTATION]. In words: Effect on confirmation of telomeric Htg24 G-quadruplex DNA G22T mutant (unknown origin) assessed as hybrid topology at 5 uM at pH 7.4 by circular dichroism analysis. Conditions: Homo sapiens. It counts as nucleic-acid assay. Summed up:
(§4)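 CD spectra recorded on G4-DNA and ligand, each at 5 μM, in 10 mM Tris-HCl, pH 7.4, with 60 mM KCl. Scan range 220–340 nm in a 1 mm quartz cuvette, 1 nm bandwidth and step, 0.5 s/point. Each spectrum is the average of three scans.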
For orientation: Circular dichroism is the unequal absorption of left and right circularly polarised light.

Assay [6] has the same test system. In words: Binding affinity to telomeric Htg24 G-quadruplex DNA G21T mutant (unknown origin) assessed as strong fluorescence signal at 5 uM under pH condition 7.4 by fluorescence titration analysis. The conditions noted are these: Homo sapiens. It counts as nucleic-acid assay. An outline of the steps:
as §1

Assay [7] concerns MCF7. In words: Antiproliferative activity against human MCF7 cells assessed as reduction in cell viability […] by MTT assay. The assay is classed as functional, cell-based. (In general: Formazan colour is commonly taken as a measure of viable cells.)
The test system of assay [8] is Quadruplex DNA. In words: Binding affinity to telomeric Htg24 G-quadruplex DNA (unknown origin) assessed as fluorescence quantum yield by fluorescence spectrophotometric method. It counts as nucleic-acid assay. An outline of the steps:
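Fluorescence quantum yield determined against fluorescein (Φ = 0.95) in 1% NaOH ethanol. Five increasing ligand concentrations added to fixed DNA, with absorbance and emission recorded for each.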

In assay [9] the target is Quadruplex DNA. In words: Binding affinity to telomeric Htg24 G-quadruplex DNA (unknown origin) assessed as dissociation constant by isothermal titration calorimetric analysis. The assay is classed as nucleic-acid assay. An outline of the steps:
(§5)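 ITC at 25 °C: DNA preannealed at 95 °C for 5 min, cooled and held at 4 °C overnight, in 25 mM KH2PO4, 60 mM KCl, pH 7.4, 0.5% DMSO. DNA 10 μM in cell, ligand 500 μM in syringe; 19 injections of 4 s, 150 s apart, 750 rpm stirring; blank heat subtracted before model fitting.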
(Isothermal titration calorimetry measures the heat released or taken up as one component is titrated into another.)

For assay [10], the system named is Quadruplex DNA. In words: Binding affinity to telomeric Htg24 G-quadruplex DNA (unknown origin) at pH 7.4 by fluorescence titration analysis. The assay is classed as nucleic-acid assay.
For assay [11], the system named is Quadruplex DNA. In words: Binding affinity to G4 quadruplex DNA in human U87 cells assessed as decrease in fluorescence intensity at 5 uM in presence of 5 to 20 uM BRACO19 by DAPI staining based confocal laser microscopic analysis. It counts as cell-based. Summed up:
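Live U87 cells stained with ligand (5 μM) plus DAPI, with BRACO19 added at 0, 5, 10, 15 or 20 μM. Confocal imaging with excitation at 488 or 571 nm for the ligand and 402 nm for DAPI; nuclear spot fluorescence intensity scored.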

Assay [12] concerns Quadruplex DNA [UNDEFINED MUTATION]. In words: Binding affinity to telomeric Htg24 G-quadruplex DNA A14G mutant (unknown origin) assessed as negative fluorescence signal at 5 uM under pH condition 7.4 by fluorescence titration analysis. The assay is classed as nucleic-acid assay. The conditions noted are these: Homo sapiens. Summed up: as §2
For assay [13], the system named is rRNA. In words: Binding affinity to rRNA (unknown origin) assessed as equilibrium binding constant at 5 uM at 25 degreeC […]. It counts as nucleic-acid assay. Summed up:
as §3

Assay [14] has as its target DNA. In words: Binding affinity to ds26 DNA (unknown origin) assessed as dissociation constant by isothermal titration calorimetric analysis. The assay is classed as nucleic-acid assay. Summed up:
as §5

Assay [15] relates to HepG2. In words: Antiproliferative activity against human HepG2 cells assessed as reduction in cell viability […] by MTT assay. It counts as functional, cell-based.
Assay [16] concerns HeLa. In words: Downregulation of hTERC mRNA expression in human HeLa cells at 5 to 20 uM by qRT-PCR analysis. The assay is classed as functional, cell-based. Conditions: dose 5-20 µM. Summed up: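 HeLa cells were treated with graded compound concentrations, then incubated 36 h. RNA was extracted with Trizol/chloroform, reverse transcribed and quantified by qRT-PCR. GAPDH served as internal control, with relative expression by the ΔΔCt method; three independent experiments, mean ± SD.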

For assay [17], the system named is Quadruplex DNA [UNDEFINED MUTATION]. In words: Effect on confirmation of telomeric Htg24 G-quadruplex DNA A8G mutant (unknown origin) assessed as hybrid topology at 5 uM at pH 7.4 by circular dichroism analysis. The assay is classed as nucleic-acid assay. The conditions noted are these: Homo sapiens. Summed up: as §4
The test system is the same in assay [18]. In words: Effect on confirmation of telomeric Htg24 G-quadruplex DNA G22A mutant (unknown origin) assessed as hybrid topology at 5 uM at pH 7.4 by circular dichroism analysis. It counts as nucleic-acid assay. The conditions noted are these: Homo sapiens. Summed up: as §4
In assay [19] the target is Telomerase reverse transcriptase (Homo sapiens) (UniProt O14746). In words: Inhibition of telomerase in human HeLa cells incubated for 36 hrs by TRAP assay. The conditions noted are these: dose 1-20 µM. It counts as cell-based. An outline of the steps: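 HeLa cells were treated with ligand for 36 h, and 10^6 cells were lysed in CHAPS buffer on ice for 30 min. Extract protein (10–750 ng/ml) was extended with TS primer in TRAP buffer (pH 8.3) at 30 °C for 30 min, then heat-inactivated at 95 °C. Products were PCR-amplified for 33 cycles, resolved on 10% native PAGE and stained with SYBR Gold.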

Assay [20] concerns Quadruplex DNA [UNDEFINED MUTATION]. In words: Binding affinity to telomeric Htg24 G-quadruplex DNA T6G mutant (unknown origin) assessed as negative fluorescence signal at 5 uM under pH condition 7.4 by fluorescence titration analysis. It counts as nucleic-acid assay. Conditions: Homo sapiens. An outline of the steps: as §1
Assay [21] concerns the target Quadruplex DNA. In words: Binding affinity to telomeric Htg22 G-quadruplex DNA (unknown origin) assessed as dissociation constant by isothermal titration calorimetric analysis. It counts as nucleic-acid assay. An outline of the steps: as §5
The subject of assay [22] is Quadruplex DNA. In words: Binding affinity to telomeric Htg22 G-quadruplex DNA (unknown origin) assessed as fold increase in fluorescence signal at 5 uM under pH condition 7.4 by fluorescence method. The assay is classed as nucleic-acid assay. An outline of the steps: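 Ligand 5 μM with each nucleic acid at 15 μM in 10 mM Tris-HCl pH 7.4, 60 mM KCl; emission enhancement expressed as F/F0 against ligand without DNA.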

For assay [23], the system named is Quadruplex DNA [UNDEFINED MUTATION]. In words: Effect on confirmation of telomeric Htg24 G-quadruplex DNA T6G mutant (unknown origin) assessed as hybrid topology at 5 uM at pH 7.4 by circular dichroism analysis. It counts as nucleic-acid assay. Conditions: Homo sapiens. An outline of the steps: as §4
For assay [24], the system named is Quadruplex DNA. In words: Binding affinity to telomeric Htg24 G-quadruplex DNA (unknown origin) assessed as change in melting temperature at 5 uM at pH 7.4 by circular dichroism analysis. It counts as nucleic-acid assay. An outline of the steps:
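CD melting: G4-DNA 5 μM with ligand 5 μM in 10 mM Tris-HCl pH 7.4, 60 mM KCl; signal recorded at 1 °C intervals from 25 to 95 °C, heating 1.0 °C/min.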

Telomerase reverse transcriptase (Homo sapiens), sequence (O14746 whole entry): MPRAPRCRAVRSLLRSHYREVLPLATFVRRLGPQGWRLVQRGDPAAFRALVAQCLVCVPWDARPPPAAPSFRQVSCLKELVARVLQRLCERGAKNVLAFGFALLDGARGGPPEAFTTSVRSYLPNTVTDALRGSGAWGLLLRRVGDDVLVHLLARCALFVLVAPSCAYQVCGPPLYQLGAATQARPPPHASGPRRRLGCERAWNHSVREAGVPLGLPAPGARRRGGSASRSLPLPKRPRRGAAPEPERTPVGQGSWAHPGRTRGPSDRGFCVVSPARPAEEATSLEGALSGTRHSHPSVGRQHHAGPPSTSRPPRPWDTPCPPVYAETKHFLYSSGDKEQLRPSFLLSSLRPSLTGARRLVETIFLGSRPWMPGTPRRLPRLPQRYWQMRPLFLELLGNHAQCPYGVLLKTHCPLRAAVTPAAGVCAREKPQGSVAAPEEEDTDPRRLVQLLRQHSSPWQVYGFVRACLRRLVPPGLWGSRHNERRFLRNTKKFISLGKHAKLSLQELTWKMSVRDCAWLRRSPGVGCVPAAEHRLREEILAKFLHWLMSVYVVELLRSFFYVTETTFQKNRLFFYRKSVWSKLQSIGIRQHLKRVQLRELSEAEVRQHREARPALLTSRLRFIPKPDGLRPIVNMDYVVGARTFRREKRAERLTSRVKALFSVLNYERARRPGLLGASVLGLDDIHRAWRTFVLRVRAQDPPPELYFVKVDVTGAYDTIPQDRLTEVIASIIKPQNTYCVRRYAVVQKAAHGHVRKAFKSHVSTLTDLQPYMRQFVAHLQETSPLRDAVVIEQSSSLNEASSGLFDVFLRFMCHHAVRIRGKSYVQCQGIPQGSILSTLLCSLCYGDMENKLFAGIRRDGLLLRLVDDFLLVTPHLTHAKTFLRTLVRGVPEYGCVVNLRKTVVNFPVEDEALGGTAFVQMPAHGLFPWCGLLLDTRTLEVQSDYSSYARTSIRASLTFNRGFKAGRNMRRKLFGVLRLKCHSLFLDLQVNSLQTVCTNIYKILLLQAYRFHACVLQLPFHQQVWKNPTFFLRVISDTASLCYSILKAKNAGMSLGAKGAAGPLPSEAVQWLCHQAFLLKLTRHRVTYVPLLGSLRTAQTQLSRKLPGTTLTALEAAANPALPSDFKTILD

For orientation: IC50 means the concentration that gives 50% inhibition. As a reminder, the Kd is the free concentration of one partner at which half of the binding sites on the other are occupied at equilibrium, for simple one-to-one binding. For orientation: ΔTm means the change in melting temperature against a reference sample. Consider `CN(C)c1ccc(/C=C/c2cc(/C=C3\Sc4ccccc4N3CCCN3CCOCC3)c3ccccc3[n+]2C)cc1.[I-]`, for which the outcome in [1] and in assay [2] was inactive. The outcome in assay [3], in assay [5], in assay [6], in assay [10], in [11] and in assay [12] was Active. Also, the outcome in assay [16], in assay [17], in [18], in [20] and in assay [23] was Active. For the same compound, the Kb in assay [4] was 367000 M⁻¹; in [13] it was 620000 M⁻¹. Besides, the IC50 in [7] came to 14500 nM; in assay [15] it was 12800 nM. For the same compound, in assay [8], the Activity turned out to be 0.217. In addition, the Kd was found to be 650 nM in assay [9], 2970 nM in assay [14] and 710 nM in [21]. In [19], the inhibition entry was “Dose-Dependent Effect”. Besides, the fold change (FC) in assay [22] stood at 120. Also, in assay [24], the thermal shift (ΔTm) came to 9.1 °C.
